HUVEC prolif 384 – inhibitors of human endothelial cell proliferation; 86,000 compounds, 1.1% hits; HUVEC proliferation, CellTiter-Glo luminescence, 72 h; stronger effect = lower value; viability, % at 10 µM (by protocol); AID 648;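 active = viability at or below 30%; inactive = viability above 30%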;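 also: 100% = median luminescence of DMSO-only cell control wells on each plate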
PTEN del growth – growth suppressors of cells with PTEN tumor suppressor deletion. HCT116 PTEN-null viability, CellTiter-Glo, 60 h; stronger effect = lower value. viability, % at 10 µM. 140,000 compounds, 1.2% hits. AID 827;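 active = viability at or below a set limit, 4 SD under the median of all tested compounds, cut at about 3.7% in these data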;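 also: PTEN knockout HCT116 line with beta catenin targeted HCT116 as companion control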
bCat KO growth – beta-catenin-lacking colon tumor cell growth suppression | HCT116 beta-catenin knockout viability, CellTiter-Glo, 60 h; stronger effect = lower value | viability, % at 10 µM | 140,000 compounds, 1.5% hits;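 active = viability at or under a set limit, the compound median less 4 SD, cut at about 6% in these data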;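 also: 0% = Hyamine 1622 control at 20 µM and 100% = untreated cell control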
H69AR growth 86K – growth inhibitors of human H69AR lung tumor cells. viability, % at 10 µM. H69AR lung tumor viability, ATP luminescence, 72 h; stronger effect = lower value. 85,000 compounds, 6% hits;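 active = viability at or below 40%; inactive = viability above 40%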;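 also: multidrug resistant small cell line overexpressing MRP-1 efflux transporter; 100% = mean luminescence of untreated control wells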
Fibroblast inh – blocks proliferation of human lung fibroblasts; LL 47 human lung fibroblast viability, ATP luminescence; stronger effect = lower value; viability, % at 10 µM; 85,000 compounds, 1.1% hits; AID 719;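 active = viability at or below 50% in the single dose screen; inactive = viability above 50%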;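 also: compound exposure lasted 72 h before the ATP readout; 100% = median luminescence of untreated cell-only wells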
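Test system: LL 47 human lung fibroblasts / Quantity: 1,150 cells in each well / Medium: IMEM growth medium with 15% fetal bovine serum / Incubation: 72 h compound exposure at 37 °C after overnight plating / Detection: CellTiter-Glo luminescence measuring cellular ATP / Read-out: % viability versus median cells-only luminescence / Benchmarks: cell-only wells, no compound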
* = called active by the depositor; nt = no result shown. The sample as a whole holds a higher share of hits than the screen did.

SMILES	HUVEC prolif 384	PTEN del growth	bCat KO growth	H69AR growth 86K	Fibroblast inh
CS(=O)(=O)N1CCN(c2ccc([N+](=O)[O-])c(NCc3ccc(Cl)cc3)c2)CC1	nt	6	2.2*	nt	nt
CCOCCCNC(=O)c1cc(C)nn1-c1ccccc1	95	113	109	92	93
Cc1ccc(-c2cc(C(=O)NCc3ccccn3)c3ccccc3n2)cc1C	nt	1.9*	3.4*	nt	nt
COC(=O)c1cc(NC(=O)Nc2cccc(Cl)c2)ccc1Cl	nt	3.4*	3.8*	nt	nt
CCOc1ccc(S(=O)(=O)Nc2nc3ccccc3nc2Nc2ccc(N3CCOCC3)cc2)cc1	nt	79	87	nt	nt
Clc1cnc(N/N=C/c2cccs2)c(Cl)c1	69	83	86	83	49*
Cc1cc2c(=O)n(Cc3ccco3)c(SCC(=O)N3CCCc4ccccc43)nc2s1	78	57	60	62	89
COc1ccccc1C(=O)O/N=C1/CCCc2c1ccc(OC)c2[N+](=O)[O-]	100	85	92	63	103
CCCCNC(=O)Nc1nnc(-c2ccc(OCC)cc2)o1	90	80	73	45	97
CCN(CC)S(=O)(=O)c1ccc2oc(C(=O)O)c(C)c2c1	99	102	95	97	90
COc1ccc(-c2noc(CSc3nc4ccccc4c(=O)n3-c3ccccc3)n2)cc1	83	69	64	29*	86
COc1ccc(N(C(=O)COc2ccc(C)cc2)S(=O)(=O)c2ccc(C)cc2)cc1	nt	94	89	nt	nt
CC1SC(=NC(=O)C(C)N2C(=O)c3ccccc3C2=O)NC1=O (configuration not stated)	88	98	85	93	98
CCN(CC)C(=O)c1ccc2c3c(cccc13)C(=O)N(CCc1ccc(OC)c(OC)c1)C2=O	nt	24	27	nt	nt
C=CCOC(=O)C1=C(C)NC(SC)=C(C#N)C1c1cccs1 (configuration not stated)	55	23	25	20*	65
Cc1nc(NC(=O)CSc2nc3cccnc3n2C2CCCCC2)sc1C	52	68	90	29*	14*
C=CCn1c(SCC(=O)c2[nH]c(C)c(C(=O)OCC)c2C)nc2scc(-c3ccccc3)c2c1=O	nt	1.3*	2.0*	nt	nt
CC(=O)Nc1nc(-c2ccc(Cl)cc2)ns1	nt	80	73	nt	nt
O=S1(=O)N=C(Nc2ccc(O)c(CN3CCCCC3)c2)c2ccccc21	100	100	96	33*	nt
CC[n+]1c(/C=C/Nc2ccccc2)sc2ccccc21	nt	56	52	nt	nt
CCCNc1nc(Nc2ccc(C)cc2)nc(N2CCCC2)n1	30	61	57	35*	66
CCCc1c(C)c(C#N)c2nc3ccccc3n2c1NCCCN1CCOCC1	nt	83	76	nt	nt
O=c1c2ccccc2nc(-c2ccccc2)n1Cc1ccc(Cl)cc1	nt	62	67	nt	nt
CCCCN(CCCC)S(=O)(=O)c1ccc(C(=O)Nc2nnc(COC)o2)cc1	34	15	13	27*	67
CC1C(c2ccccc2)N(C)C(c2ccccc2)C(C)C1(O)C#Cc1ccccc1 (configuration not stated)	nt	34	39	nt	nt
SMILES	HUVEC prolif 384	PTEN del growth	bCat KO growth	H69AR growth 86K	Fibroblast inh
Cc1ccc(-c2nc3cccnc3s2)cc1NC(=O)C1c2ccccc2Oc2ccccc21	nt	49	53	nt	nt
COc1ccc2oc(=Nc3ccccc3)c(-c3nc4ccccc4[nH]3)cc2c1	nt	11	31	nt	nt
O=C(Nc1ccccc1)Nc1cc(Cl)cc(Cl)c1	28*	2.2*	2.0*	1.8*	54
Cc1ccc(NC(=O)C2=C(O)CCn3c2nc2ccccc23)cc1	93	51	50	26*	84
CS(=O)(=O)N1CCN(c2ccc([N+](=O)[O-])c(NCc3ccccc3)c2)CC1	nt	79	85	nt	nt
S=C(NCCc1ccccc1)Nc1ccc(Br)cc1	nt	55	66	nt	nt
Cc1ccc(C)c(SCC(=O)Nc2cc(C)nn2-c2ccc(F)cc2)c1	nt	77	92	nt	nt
COc1ccc(-n2nc(C(=O)c3cccs3)cc(-c3nc4ccccc4[nH]3)c2=N)cc1	29*	4	20	1.4*	78
O=C(Nc1ccccc1)Nc1cc(OCC(F)(F)F)cc(OCC(F)(F)F)c1	nt	1.9*	2.2*	nt	nt
Clc1ccc(OCc2nn3c(-c4ccco4)nnc3s2)c(Cl)c1	102	91	93	34*	94
